# This is a sample that favours compounds with a hit; in the whole collection about 4.7% have one here.
# MC4R barr agon – activates human MC4R beta-arrestin recruitment; U2OS MC4R beta-arrestin complementation, luminescence; percent of melanotan II response, DMSO zero; activation, % at 8.9 µM; 360,000 compounds, 0.98% hits; AID 540308;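 active = activation above a per-plate cutoff, the mean activation of sample wells on that plate plus 3 SD, cut at about 8% in these data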
# Target sequence (P32245 whole entry, looked up): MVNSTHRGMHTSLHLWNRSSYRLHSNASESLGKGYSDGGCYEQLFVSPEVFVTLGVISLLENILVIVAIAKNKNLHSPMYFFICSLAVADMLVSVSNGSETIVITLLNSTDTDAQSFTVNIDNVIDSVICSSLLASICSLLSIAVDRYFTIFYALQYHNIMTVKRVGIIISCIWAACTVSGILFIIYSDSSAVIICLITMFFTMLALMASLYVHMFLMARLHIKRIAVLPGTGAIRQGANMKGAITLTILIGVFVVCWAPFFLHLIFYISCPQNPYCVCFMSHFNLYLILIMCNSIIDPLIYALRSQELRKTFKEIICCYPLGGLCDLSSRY
# AHR act – activators of human aryl hydrocarbon receptor. 320,000 compounds, 2.5% hits. AHR-responsive luciferase reporter cells, luminescence. P35869. activation, % at 5 µM; in the data active = activation above about 47%
# MC4R antag cAMP – human MC4R antagonism in cAMP assay | P32245 | MC4R-expressing cells, MTII-stimulated cAMP, LANCE TR-FRET | inhibition, % at 6.5 µM | 360,000 compounds, 0.48% hits;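 active = inhibition above its plate's cutoff, the mean of tested wells on that plate plus 3 SD, cut at about 29% in these data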
#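 system = U2OS cells with stable human MC4R expression | also added = Melanotan II challenge after compound preincubation | dosing = one concentration, 6.5 µM nominal | incubation = compound 30 min, challenge 1 h, detection 1 h | measured by = TR-FRET with Eu-cAMP and labeled anti-cAMP, 671 nm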
# GAA850 FXN act – frataxin GAA850 promoter activation; HEK293 lucGAA850 FXN promoter luciferase reporter, 24 h; percent of 10 µM SAHA response; activation, % at 6 µM; 360,000 compounds, 0.56% hits; AID 540364;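 active = activation above the average of all compounds screened plus 3 SD, cutoff fixed separately per campaign, cut at about 7.5% in these data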
# m5-HT2A agonist – agonists of mouse serotonin 5-HT2A receptor (HTR2A); 360,000 compounds, 0.66% hits; AID 624169; activation, % at 7.6 µM; P35363; CHO-K1 mHTR2A beta-arrestin complementation, luminescence; percent of 30 µM serotonin response;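 active = activation above a run cutoff, the mean activation of all tested compounds plus 3 SD, cut at about 14% in these data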
# A number is an active result; 0 = inactive; - = no result given.
SMILES,MC4R barr agon,AHR act,MC4R antag cAMP,GAA850 FXN act,m5-HT2A agonist
CCCC(=O)Nc1cc(=O)n(C)c(=O)n1C,0,0,0,0,0
N#CCc1c(C#N)c(N)nc(Nc2ccccc2)c1C#N,0,0,0,0,0
COc1ccc2c(c1)c1nnc(SCC(=O)NC3CC3)nc1n2C,0,72.0,0,0,0
O=c1c2ccc([N+](=O)[O-])c3cccc(c32)c2nc3ccccc3n12,-,50.4,-,-,-
Cc1cc(NC(=O)COC(=O)c2cccc(OCc3ccccc3)c2)no1,8.5,0,0,0,0
COC(=O)C1=C(C)NC(C)=C(C(=O)OC)C1C(=O)OCC(=O)N1CCCCC1C (centres undefined),0,-,0,0,0
Cc1ccc(NC(=O)COC(=O)c2cccc3c2C(=O)c2ccccc2C3=O)c(C)c1,0,0,0,0,0
Cc1cc(C)c(C(N)=O)c(Nc2cccc3ccccc23)n1,0,52,0,0,0
CC(C)(C)NC(=O)CSc1nc(-c2ccccc2)c(-c2ccccc2)[nH]1,8.8,0,0,0,0
O=C(Nc1nccs1)c1sc2ccccc2c1Cl,0,47,0,0,0
CCc1nc(N)nc(N)c1-c1ccc(N(C)Cc2ccccc2)c([N+](=O)[O-])c1,0,-,0,0,0
COC(=O)c1cc2nc(-c3ccccc3)cc(C)n2n1,0,0,0,0,0
COc1ccc(CCN2C(=O)c3ccccc3C2c2nnnn2C(C)C)cc1OC (centres undefined),-,-,-,-,0
COc1ccc(N2CC(C(=O)N(C)CC(=O)Nc3ccc(Cl)c(C(F)(F)F)c3)CC2=O)c(OC)c1 (centres undefined),0,0,0,0,0
O=C(c1cccc(F)c1F)N1CCCc2ccccc21,0,51,0,0,0
CSCCC1NC(=O)N(CC(=O)Nc2ccc3c(c2)OCCO3)C1=O (centres undefined),0,0,0,0,0
Cc1ccc([N+](=O)[O-])cc1NC(=S)NCCc1ccccc1,0,51.9,0,0,0
CC(=O)c1sc(N/N=C\c2c(O)ccc3ccccc23)nc1C,0,65.2,0,0,0
Cc1cccnc1Nc1nc(-c2ccccc2)cs1,0,55.3,0,0,0
COc1ccc2nc(C)cc(N/N=C/c3cccc(OC)c3O)c2c1,0,111,0,0,0
O=C(NC(=S)Nc1ccccc1O)c1cncc(Br)c1,0,54,0,0,0
CN(C)CCCN1C(=O)C(O)=C(C(=O)c2cc3ccccc3o2)C1c1ccccc1 (centres undefined),0,0,0,0,0
CCc1nc2c(OCC(=O)C(C)(C)C)cccn2c1N(C)C(=O)Nc1ccccc1OC,0,-,0,0,0
Cc1ccc(SCc2ccc(C(=O)Nc3cc([N+](=O)[O-])ccc3C)cc2)cc1,23,0,0,0,0
CNC(=O)C1CN(C(=O)c2cccc(S(=O)(=O)N3c4ccccc4CC3C)c2)c2ccccc2O1 (centres undefined),0,0,0,0,0
SMILES,MC4R barr agon,AHR act,MC4R antag cAMP,GAA850 FXN act,m5-HT2A agonist
CCOC(=O)N1CCC(NC(=O)CSCc2cnn(-c3ccccc3)c2-n2cccc2)CC1,0,0,0,8.3,0
O=c1c2[nH]c3ccccc3c2ncn1CCN1CCCCC1,0,72,0,0,0
O=C(CSc1ccc(-c2cccnc2)nn1)Nc1ccc(F)cc1F,0,65,0,0,0
Cc1ccc(S(=O)(=O)N2CCC(=O)N(CCOCc3cccc(Cl)c3)CC2)cc1,0,0,0,0,0
Nc1ccn(CC(=O)NCCNc2ccc([N+](=O)[O-])cn2)c(=O)n1,0,0,0,0,0
CC(C)CNC(=O)COC(=O)c1ccc2c(c1)C(=O)N(Cc1ccco1)C2=O,0,0,0,0,0
Cc1ccc(C2CC(c3cccs3)=NN2C(=O)CSc2nc3ccccc3o2)cc1 (centres undefined),0,75,0,0,0
Cc1cccc(NC(=O)c2ccc3ccccc3n2)c1C,0,58,0,0,0
Brc1ccccc1/C=N/Nc1ccccn1,9.4,0,0,0,0
O=C(N/N=C/c1c[nH]c2ccccc12)c1ccc(O)c(O)c1,0,0,0,0,0
CCN(CC)c1nc2ccccc2c(N)c1-c1ccccc1,0,55.5,0,0,0
CCOc1ccc2nc(NC(=O)Nc3ccccc3)sc2c1,0,78,0,0,0
CN=C(Nc1cccnc1)c1cccc(C(F)(F)F)c1,0,0,0,0,0

# Screens as filed in PubChem.
